Consider seven molecules from ChEMBL document CHEMBL1121756, “Structure-activity relationships of the cycloalkyl ring of phencyclidine” (J Med Chem, 1981).

Each structure is given as a SMILES string. Activity calls are given as the source filed them. The rule behind the calls is not given here.

Experiment [1] is filed under the species Rattus norvegicus. As to the kind of experiment: Relative potency in the rat discriminative stimulus assay, expressed as mg of PCP (= 1.0 mg of compound). Type of experiment: functional. The gist of the method: (§1)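 Male Fischer-derived CDF rats trained to discriminate PCP (3.0 mg/kg ip, 30 min before session) from saline in a two-choice, discrete-trial avoidance task. In tests, generalization counted if the group averaged ≥90% of 20 trials on the PCP lever. Relative potency versus PCP derived by standard bioassay statistics.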

For experiment [2], the species on record is Rattus norvegicus. As to the kind of experiment: Ability to displace 7.0 nM [3H]-PCP binding to rat brain homogenate relative to PCP. The gist of the method: (§2)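 Freshly prepared rat brain homogenate aliquots incubated 45 min at 4 °C with 7.0 nM [3H]PCP; bound radioligand measured by filtration. Displacement curve for each analogue fitted visually from a log-probit plot to give IC50. PCP run as standard in each assay, and each analogue's IC50 compared with it.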

For experiment [3], the system named is Rattus norvegicus. As to the kind of experiment: Relative potency in the rat discriminative stimulus assay, expressed as mg of PCP (= 1.0 mg of compound); Did not generalize to PCP, Tonic seizures was observed at 56 mg/Kg. The class given is functional, organism-based. The gist of the method:
as §1

For experiment [4], the system named is Rattus norvegicus. As to the kind of experiment: Relative potency in the rat discriminative stimulus assay, expressed as mg of PCP (= 1.0 mg of compound); Did not generalize to PCP, No activity seen at doses of <=56 mg/Kg. The class given is functional, organism-based. The gist of the method:
as §1

Experiment [5] concerns Rattus norvegicus. As to the kind of experiment: Relative potency in the rat discriminative stimulus assay, expressed as mg of PCP (= 1.0 mg of compound); Did not generalize to PCP, Produced CNS depression at 56 mg/Kg. The class given is functional, organism-based.
The species named for experiment [6] is Rattus norvegicus. As to the kind of experiment: Ability to displace 7.0 nM [3H]PCP binding to rat brain homogenate relative to PCP (IC50= 270 nM). In short, it runs like this:
as §2

The species named for experiment [7] is Rattus norvegicus. As to the kind of experiment: Inhibitory concentration for [3H]PCP binding to rat brain homogenate relative to PCP. In short, it runs like this:
as §2

Take `Cl.c1ccc(C2(N3CCCCC3)CCCCCC2)cc1`: the Relative potency worked out at 0.06 in experiment [1] and 0.23 in experiment [2].

On to `c1ccc(C2(N3CCCCC3)CCCCCCC2)cc1`, for which, in experiment [2], the Relative potency stood at 0.72. For the same molecule, the Relative potency result in experiment [3] was “inactive”.

On to `c1ccc(C2(N3CCCCC3)CC2)cc1`, for which the Relative potency in experiment [2] amounted to 0.07. The Relative potency result in experiment [4] was “inactive”.

With `Cl.c1ccc(C2(N3CCCCC3)CCC2)cc1`, the results for the Relative potency in experiment [1] and in experiment [2] were 0.19 and 0.08, respectively.

As for `Cl.c1ccc(C2(N3CCCCC3)CCCC2)cc1`, the Relative potency in experiment [1] stood at 0.37; in experiment [2], 0.12.

As for `c1ccc(CN2CCCCC2)cc1`, the Relative potency result in experiment [5] was “inactive”. Also, the Relative potency in experiment [2] came to 0.02.

On to `Cl.c1ccc(C2(N3CCCCC3)CCCCC2)cc1` [PHENCYCLIDINE HYDROCHLORIDE], for which the Relative potency in experiment [6] and in experiment [1] was 1 each time. Further, the IC50 (commonly the concentration needed to halve the response being measured) in experiment [7] was 270 nM.
